The source made the active and inactive calls. The calls are words filed in the database; no cut-off is given here.
T1: Proton-coupled folate transporter (Homo sapiens) (UniProt Q96NT5)
T1 sequence (whole entry): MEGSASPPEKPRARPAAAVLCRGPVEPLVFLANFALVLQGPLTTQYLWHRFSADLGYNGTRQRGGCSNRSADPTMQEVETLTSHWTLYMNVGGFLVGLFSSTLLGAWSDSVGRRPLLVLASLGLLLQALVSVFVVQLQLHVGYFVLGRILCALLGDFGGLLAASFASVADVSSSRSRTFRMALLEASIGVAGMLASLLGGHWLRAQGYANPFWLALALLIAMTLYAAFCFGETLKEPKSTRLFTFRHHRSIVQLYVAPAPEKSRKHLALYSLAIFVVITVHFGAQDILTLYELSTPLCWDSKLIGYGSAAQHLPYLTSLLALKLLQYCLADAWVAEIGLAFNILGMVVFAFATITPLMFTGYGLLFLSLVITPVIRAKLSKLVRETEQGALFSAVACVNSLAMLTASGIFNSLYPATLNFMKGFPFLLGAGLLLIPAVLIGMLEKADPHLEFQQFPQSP

T2: Trifunctional purine biosynthetic protein adenosine-3 (Homo sapiens) (UniProt P22102)
T2 sequence (whole entry): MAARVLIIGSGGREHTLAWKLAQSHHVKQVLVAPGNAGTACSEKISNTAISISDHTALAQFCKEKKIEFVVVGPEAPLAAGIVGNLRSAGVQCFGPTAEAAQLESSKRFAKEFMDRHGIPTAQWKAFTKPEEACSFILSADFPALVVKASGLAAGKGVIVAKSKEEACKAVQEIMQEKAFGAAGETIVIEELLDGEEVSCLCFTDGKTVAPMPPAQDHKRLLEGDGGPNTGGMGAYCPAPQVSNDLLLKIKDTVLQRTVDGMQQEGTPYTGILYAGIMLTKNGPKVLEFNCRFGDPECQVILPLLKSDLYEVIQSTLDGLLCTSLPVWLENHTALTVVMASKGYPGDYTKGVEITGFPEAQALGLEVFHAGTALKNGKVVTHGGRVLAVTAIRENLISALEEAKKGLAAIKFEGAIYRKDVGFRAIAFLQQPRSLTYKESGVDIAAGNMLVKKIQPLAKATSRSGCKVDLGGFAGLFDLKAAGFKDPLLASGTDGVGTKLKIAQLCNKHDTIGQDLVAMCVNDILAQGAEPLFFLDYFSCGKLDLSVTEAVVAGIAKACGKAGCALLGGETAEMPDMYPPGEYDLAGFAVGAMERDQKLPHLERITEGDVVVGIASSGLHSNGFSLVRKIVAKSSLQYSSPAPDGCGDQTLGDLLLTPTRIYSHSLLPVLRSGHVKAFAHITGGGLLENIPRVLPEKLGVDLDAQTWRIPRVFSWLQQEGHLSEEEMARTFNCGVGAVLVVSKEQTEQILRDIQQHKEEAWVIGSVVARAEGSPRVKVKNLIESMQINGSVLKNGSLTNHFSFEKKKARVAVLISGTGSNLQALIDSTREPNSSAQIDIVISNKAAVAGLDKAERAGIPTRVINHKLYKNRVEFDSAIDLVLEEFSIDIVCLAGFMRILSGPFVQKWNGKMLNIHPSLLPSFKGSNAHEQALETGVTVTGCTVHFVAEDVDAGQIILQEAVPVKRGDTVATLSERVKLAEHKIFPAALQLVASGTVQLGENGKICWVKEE

T3: Trifunctional purine biosynthetic protein adenosine-3 (Homo sapiens, UniProt P22102)
T3 sequence (P22102 whole entry): T2 sequence (whole entry)

B1: Proton-coupled folate transporter (Homo sapiens), Q96NT5 (protein)
chain: T1 sequence (whole entry)

Tests used:
[1] = test system: R2; experiment: Cytotoxicity against PCFT-null Chinese hamster R2 cells assessed as cell growth inhibition after 96 hrs by CellTiter-Blue assay; type: cell-based, Cricetulus griseus; conditions: R2, 96 h
[2] = test system: R2; experiment: Cytotoxicity against Chinese hamster R2 cells transfected with empty PCDNA3 assessed as cell growth inhibition after 96 hrs by CellTiter-Blue assay; type: cell-based, Cricetulus griseus
[3] = biological target: T1, Proton-coupled folate transporter (Homo sapiens); experiment: Binding affinity to human PCFT expressed in Chinese hamster R2/PCFT4 cells assessed as cell growth inhibition after 96 hrs by CellTiter-Blue assay in presence of 200 nM folic acid; type: cell-based
Summary of the method: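 Human-PCFT-transfected R2 CHO cells, precultured with G418, were plated at ~2500–5000 cells/well across a range of drug concentrations. Medium was folate-free RPMI 1640 (pH 7.2) with 25 nM LCV and 10% dialyzed FBS. Parallel wells received 200 nM folic acid. Incubated up to 96 h, then read with CellTiter Blue fluorescence (ex 560/em 590 nm).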

[4] = test system: KB; experiment: Antiproliferative activity against human KB cells expressing FRalpha/PCFT/RFC assessed as cell growth inhibition after 96 hrs by CellTiter-Blue assay; type: functional, cell-based
[5] = test system: KB; experiment: Antiproliferative activity against human KB cells expressing FRalpha/PCFT/RFC assessed as cell growth inhibition after 96 hrs by CellTiter-Blue assay in presence of 200 nM folic acid; type: functional, cell-based
[6] = biological target: Folate receptor alpha (Homo sapiens) (UniProt P15328); experiment: Displacement of [3H]-folic acid from human FRalpha expressed in Chinese hamster RT16 cells after 15 mins relative to folic acid; type: cell-based
Summary of the method: (§1)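 Competitive binding to surface folate receptor on RT16 (FRα) or D4 (FRβ) CHO cells. Cells were acid-washed (pH 3.5) to strip bound folate, then incubated in HEPES-buffered saline pH 7.4 with 50 nM [3H]folic acid plus unlabeled ligand (0–1000 nM) for 15 min at 0 °C. Bound label was normalised to protein. Affinity is the inverse molar ratio for 50% displacement, with folic acid set to 1. Mean of 4–10 experiments ±SE.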

[7] = biological target: Folate receptor beta (Homo sapiens) (UniProt P14207); experiment: Displacement of [3H]-folic acid from human FRbeta expressed in Chinese hamster D4 cells after 15 mins relative to folic acid; type: cell-based; summary of the method: as §1
[8] = biological target: T2, Trifunctional purine biosynthetic protein adenosine-3 (Homo sapiens); experiment: Inhibition of GARFTase in human KB cells expressing FRalpha/PCFT/RFC assessed as cell growth inhibition after 96 hrs by CellTiter-Blue assay in presence of adenosine; type: cell-based
[9] = biological target: T2, Trifunctional purine biosynthetic protein adenosine-3 (Homo sapiens); experiment: Inhibition of GARFTase in human KB cells expressing FRalpha/PCFT/RFC assessed as cell growth inhibition after 96 hrs by CellTiter-Blue assay in presence of thymidine; type: cell-based
[10] = biological target: T2, Trifunctional purine biosynthetic protein adenosine-3 (Homo sapiens); experiment: Inhibition of GARFTase in human KB cells expressing FRalpha/PCFT/RFC assessed as cell growth inhibition after 96 hrs by CellTiter-Blue assay in presence of AICA; type: cell-based
[11] = biological target: T3, Trifunctional purine biosynthetic protein adenosine-3; experiment: Inhibition of GARFTase in human KB cells expressing FRalpha/PCFT/RFC assessed as incorporation of [14C(U)]-glycine into [14C]-formyl GAR preincubated for 1 hr followed by azaserine, L-glutamine, 14C(U)]-glycine addition measured after 16 hrs; type: cell-based
Summary of the method: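 In situ assay in KB cells. Cells were exposed to a range of drug concentrations with [14C]glycine for 16 h under proliferation-assay conditions, with azaserine present. Radiolabelled metabolites were extracted and separated on anion exchange columns, and [14C]formyl GAR quantified. Mean ±SE of three experiments.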

[12] = biological target: T3, Trifunctional purine biosynthetic protein adenosine-3; experiment: Inhibition of human recombinant His-tagged GARFTase assessed as formation of 5,8-dideazafolate from 10-formyl-5,80-dideazafolic acid measured every 15 secs over 20 mins by spectrophotometric analysis
[13] = substrate: Nc1nc2[nH]c(CCCc3cc(C(=O)N[C@@H](CCC(=O)O)C(=O)O)cs3)cc2c(=O)[nH]1; experiment: (§2) Binding affinity to human PCFT expressed in Chinese hamster R2/PCFT4 cells assessed as intracellular drug transport rate at 37 degC at pH 5.5 measured over 2 mins by Lineweaver-Burk plot analysis; type: cell-based
Summary of the method: (§3)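 R2/PCFT4 CHO cells were grown as monolayers, transferred to spinner flasks, and used as suspensions (5–10 × 10⁷ cells). Uptake was quenched with ice-cold DPBS and cells were NaOH-solubilized. Results are pmol/mg protein; Kt and Vmax come from Lineweaver–Burke plots.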

[14] = substrate: Nc1nc2[nH]cc(CCc3ccc(C(=O)N[C@@H](CCC(=O)O)C(=O)O)cc3)c2c(=O)[nH]1; experiment: as §2; type: cell-based; summary of the method: as §3
[15] = substrate: Nc1nc2[nH]c(CCCc3cc(C(=O)N[C@@H](CCC(=O)O)C(=O)O)cs3)cc2c(=O)[nH]1; experiment: (§4) Binding affinity to human PCFT expressed in Chinese hamster R2/PCFT4 cells assessed as intracellular drug transport rate at 37 degC at pH 6.8 measured over 2 mins by Lineweaver-Burk plot analysis; type: cell-based; summary of the method: as §3
[16] = substrate: Nc1nc2[nH]cc(CCc3ccc(C(=O)N[C@@H](CCC(=O)O)C(=O)O)cc3)c2c(=O)[nH]1; experiment: as §4; type: cell-based; summary of the method: as §3

Chain of Folate receptor beta (Homo sapiens) (P14207 17-230 limits assumed): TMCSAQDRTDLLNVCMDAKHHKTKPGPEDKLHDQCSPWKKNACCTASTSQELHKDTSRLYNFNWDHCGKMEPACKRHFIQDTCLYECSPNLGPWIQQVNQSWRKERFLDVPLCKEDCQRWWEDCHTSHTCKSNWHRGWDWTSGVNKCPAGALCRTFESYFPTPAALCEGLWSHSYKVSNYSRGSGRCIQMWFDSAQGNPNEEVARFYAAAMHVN
Chain of Folate receptor alpha (Homo sapiens) (P15328 25-234 limits assumed): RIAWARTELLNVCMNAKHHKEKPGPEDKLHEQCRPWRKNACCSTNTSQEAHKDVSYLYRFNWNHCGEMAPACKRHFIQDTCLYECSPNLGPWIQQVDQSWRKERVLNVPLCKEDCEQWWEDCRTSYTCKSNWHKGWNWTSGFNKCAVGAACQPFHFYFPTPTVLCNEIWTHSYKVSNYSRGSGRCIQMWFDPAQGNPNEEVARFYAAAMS

| Molecule | IC50 [1] [nM] | IC50 [2] [nM] | Activity [3] | IC50 [4] [nM] | IC50 [5] [nM] | Activity [6] [%] | Activity [7] [%] | inhibition [8] | inhibition [9] | inhibition [10] | IC50 [11] [nM] | Ki [12] [nM] | Vmax [13] [pmol/mg/min] | Vmax [14] [pmol/mg/min] | Vmax [15] [pmol/mg/min] | Vmax [16] [pmol/mg/min] |
| --- | --- | --- | --- | --- | --- | --- | --- | --- | --- | --- | --- | --- | --- | --- | --- | --- |
| Nc1nc2[nH]c(CCCc3csc(C(=O)N[C@@H](CCC(=O)O)C(=O)O)c3)cc2c(=O)[nH]1 | 355 | > 1000 | Active | 0.17 | 337 | 60 | 35 | inactive | Active | inactive | 2.4 | 13 | – | – | – | – |
| Nc1nc(N)c2c(CCCc3csc(C(=O)N[C@@H](CCC(=O)O)C(=O)O)c3)coc2n1 | – | – | – | – | – | – | – | inactive | – | inactive | 82 | 5500 | – | – | – | – |
| B1 | – | – | – | – | – | – | – | – | – | – | – | – | 24.6 | 13.4 | 3 | 9.2 |

From ChEMBL document CHEMBL3627626, “6-Substituted Pyrrolo[2,3-d]pyrimidine Thienoyl Regioisomers as Targeted Antifolates for Folate Receptor α and the Proton-Coupled Folate Transporter in Human Tumors” (J Med Chem, 2015)
